Assay results from ChEMBL document CHEMBL1156453, “Cellular characterization of a novel focal adhesion kinase inhibitor” (J Biol Chem, 2007).
Activity calls are given as the source filed them. The rule behind the calls is not given here.

Columns and labels:
[1] = molecular target: Mast/stem cell growth factor receptor Kit (Homo sapiens) (UniProt P10721); assay: Inhibition of c-kit at 1 uM
[2] = molecular target: Tyrosine-protein kinase Lck (Homo sapiens) (UniProt P06239); assay: Inhibition of LCK at 1 uM
[3] = molecular target: Mitogen-activated protein kinase 1 (Homo sapiens) (UniProt P28482); assay: Inhibition of human MAPK1 at 1 uM
Procedure, shortened: (§1)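 Recombinant kinases were screened in a commercial profiling panel with the compound at a single concentration of 1 μM. The read-out is percent inhibition of each enzyme's kinase activity.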

[4] = molecular target: Dual specificity mitogen-activated protein kinase kinase 1 (Homo sapiens) (UniProt Q02750); assay: Inhibition of human MEK1 at 1 uM
[5] = Inhibition of MKK at 1 uM; procedure, shortened: as §1
[6] = molecular target: Dual specificity mitogen-activated protein kinase kinase 6 (Homo sapiens) (UniProt P52564); assay: Inhibition of MKK6 at 1 uM
[7] = molecular target: Platelet-derived growth factor receptor beta (Homo sapiens) (UniProt P09619); assay: Inhibition of PDGFRbeta at 1 uM
[8] = molecular target: Ribosomal protein S6 kinase beta-1 (Homo sapiens) (UniProt P23443); assay: Inhibition of human P70S6K at 1 uM
[9] = molecular target: Phosphatidylinositol 4,5-bisphosphate 3-kinase catalytic subunit gamma isoform (Homo sapiens) (UniProt P48736); assay: Inhibition of human PI3-Kgamma at 1 uM
[10] = species on record: Homo sapiens; assay: Inhibition of human PKA at 1 uM; procedure, shortened: as §1
[11] = species on record: Homo sapiens; assay: Inhibition of human PKBalpha at 1 uM; procedure, shortened: as §1
[12] = molecular target: Protein kinase C alpha type (Homo sapiens) (UniProt P17252); assay: Inhibition of human PKCalpha at 1 uM
[13] = Inhibition of cell migration of rat REF52 cells assessed as reduction in rate of movement of cell into wound at 10 uM by wound healing assay in presence of 10% serum; format: functional; parameters: scale not given: the % may be the effect or the level left
[14] = molecular target: Cyclin-dependent kinase 1/cyclin B1 (Homo sapiens, UniProt P06493); assay: Inhibition of human CDK1/cyclinB; format: protein-complex assay
[15] = molecular target: Cyclin-dependent kinase 7 (Homo sapiens, UniProt P50613); assay: Inhibition of human CDK7/cyclinH/MAT1
[16] = molecular target: Glycogen synthase kinase-3 beta (Homo sapiens, UniProt P49841); assay: Inhibition of human GSK3-beta
[17] = test system: NIH3T3; assay: Inhibition of focal adhesion turnover in wounded mouse NIH3T3 cells expressing GFP-paxillin assessed as average adhesion life-time at 10 uM by TIRF microscopy; format: functional
[18] = molecular target: Paxillin (Rattus norvegicus) (UniProt Q66H76); assay: Induction of paxillin organization loss in focal adhesion in rat REF52 cells at 3 uM after 1 hr by immunostaining; format: cell-based
Procedure, shortened: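 REF52 cells held in suspension 30 min to 1 h without serum with inhibitor, then plated on 5 μg/ml fibronectin-coated coverslips for 60 min with inhibitor still present. Cells fixed in 4% paraformaldehyde, permeabilized with Triton X-100 and immunostained for paxillin and phospho-FAK Tyr397. Imaged by fluorescence microscopy, 60× objective.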

[19] = molecular target: T1, Focal adhesion kinase 1 (Homo sapiens, UniProt Q05397); assay: Inhibition of FAK Tyr397 phosphorylation in human A431 cells by ELISA
[20] = molecular target: T1, Focal adhesion kinase 1; assay: Inhibition of FAK Tyr397 phosphorylation in human PC3 cells after 60 mins by Western blot analysis
[21] = molecular target: T1, Focal adhesion kinase 1; assay: Inhibition of FAK Tyr397 phosphorylation in human SKOV3 cells after 60 mins by Western blot analysis
[22] = molecular target: T1, Focal adhesion kinase 1; assay: Inhibition of FAK Tyr397 phosphorylation in human L3.6pl cells after 60 mins by Western blot analysis
[23] = molecular target: T1, Focal adhesion kinase 1; assay: Inhibition of FAK Tyr397 phosphorylation in human FG cells after 60 mins by Western blot analysis
[24] = Inhibition of FAK Tyr397 phosphorylation in dog MDCK cells after 60 mins by Western blot analysis; format: cell-based; conditions: Canis lupus familiaris, 1 h
Procedure, shortened: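 MDCK cells treated with increasing inhibitor concentrations, 60 min, as for REF52. Whole-cell lysates immunoblotted for phospho-FAK Tyr397 and total FAK. Phospho-signal normalized to total FAK, and IC50 derived from the concentration series.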

[25] = test system: Fibroblast; assay: Inhibition of cell growth in […] fibroblast at 10 uM; format: functional, cell-based
[26] = molecular target: Paxillin (Rattus norvegicus) (UniProt Q66H76); assay: Decrease in Paxillin Try31 phosphorylation in rat REF52 cells; format: cell-based
Procedure, shortened: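 REF52 cells exposed to 1 μm inhibitor for the indicated times, then lysed in CH buffer containing phosphatase and protease inhibitors. Whole-cell lysates resolved by SDS-PAGE and immunoblotted with anti-phospho-Tyr31 paxillin and anti-paxillin.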

[27] = test system: MDCK; assay: Induction of apoptosis in attached dog MDCK cells assessed as histone accumulation after 16 hrs by ELISA; format: functional, cell-based; conditions: Canis lupus familiaris
Procedure, shortened: (§2)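 Attached cells in serum-containing medium treated with inhibitor at the indicated concentrations, 24 h for REF52 and PC3, 16 h for MDCK, then lysed. Free histones in lysates measured by cell death detection ELISA, in duplicate. Untreated adherent cells were the negative control. Cells suspended 16–24 h in serum-free medium were the positive control. One of three experiments shown.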

[28] = test system: REF52; assay: Induction of apoptosis in attached rat REF52 cells assessed as histone accumulation after 24 hrs by ELISA; format: functional, cell-based; procedure, shortened: as §2
[29] = test system: PC-3; assay: Induction of apoptosis in attached human PC3 cells assessed as histone accumulation after 24 hrs by ELISA; format: functional, cell-based; procedure, shortened: as §2
[30] = test system: NIH3T3; assay: Inhibition of focal adhesion turnover in wounded mouse NIH3T3 cells expressing GFP-paxillin assessed as decrease in rate of disassembly by TIRF microscopy; format: functional, cell-based
[31] = test system: PC-3; assay: Cell number in human PC3 cells at 1 uM after 3 days as % of control; conditions: PC-3, 72 h
[32] = Cell number in rat REF52 cells at 1 uM after 3 days as % of control; conditions: REF52, 72 h
[33] = test system: PC-3; assay: Cell number in human PC3 cells at 10 uM after 3 days as % of control; conditions: PC-3, 72 h
[34] = Cell number in rat REF52 cells at 10 uM after 3 days as % of control; conditions: REF52, 72 h
[35] = test system: PC-3; assay: Induction of apoptosis in human PC3 cells attached in serum containing medium assessed as histone accumulation after 24 hrs by ELISA

T1 sequence (Q05397 whole entry): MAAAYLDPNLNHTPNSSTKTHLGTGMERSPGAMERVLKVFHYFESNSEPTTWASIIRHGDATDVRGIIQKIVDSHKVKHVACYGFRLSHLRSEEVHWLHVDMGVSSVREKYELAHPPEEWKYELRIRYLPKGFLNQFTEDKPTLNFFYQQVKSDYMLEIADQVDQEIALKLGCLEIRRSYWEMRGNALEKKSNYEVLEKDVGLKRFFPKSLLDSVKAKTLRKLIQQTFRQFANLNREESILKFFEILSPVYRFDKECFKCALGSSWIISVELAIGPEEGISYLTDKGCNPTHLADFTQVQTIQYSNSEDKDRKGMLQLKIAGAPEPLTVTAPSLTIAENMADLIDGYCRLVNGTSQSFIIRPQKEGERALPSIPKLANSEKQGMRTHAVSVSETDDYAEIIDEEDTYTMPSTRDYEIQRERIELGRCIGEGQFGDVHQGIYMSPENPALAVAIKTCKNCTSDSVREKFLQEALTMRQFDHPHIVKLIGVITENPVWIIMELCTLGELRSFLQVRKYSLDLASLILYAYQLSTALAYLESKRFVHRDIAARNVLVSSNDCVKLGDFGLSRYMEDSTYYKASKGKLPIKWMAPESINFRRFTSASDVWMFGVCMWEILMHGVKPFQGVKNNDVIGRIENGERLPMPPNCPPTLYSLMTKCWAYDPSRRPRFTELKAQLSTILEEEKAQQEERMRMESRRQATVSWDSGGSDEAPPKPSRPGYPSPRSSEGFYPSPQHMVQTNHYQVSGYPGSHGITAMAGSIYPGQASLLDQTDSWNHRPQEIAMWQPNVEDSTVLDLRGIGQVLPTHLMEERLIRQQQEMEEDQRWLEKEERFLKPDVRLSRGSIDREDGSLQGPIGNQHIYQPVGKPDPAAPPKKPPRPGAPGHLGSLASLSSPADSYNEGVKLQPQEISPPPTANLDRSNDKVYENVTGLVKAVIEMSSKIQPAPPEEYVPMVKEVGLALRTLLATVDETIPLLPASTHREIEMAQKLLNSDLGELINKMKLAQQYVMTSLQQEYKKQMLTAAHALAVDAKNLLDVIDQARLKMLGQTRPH
Sequence of Paxillin (Rattus norvegicus) (Q66H76 whole entry): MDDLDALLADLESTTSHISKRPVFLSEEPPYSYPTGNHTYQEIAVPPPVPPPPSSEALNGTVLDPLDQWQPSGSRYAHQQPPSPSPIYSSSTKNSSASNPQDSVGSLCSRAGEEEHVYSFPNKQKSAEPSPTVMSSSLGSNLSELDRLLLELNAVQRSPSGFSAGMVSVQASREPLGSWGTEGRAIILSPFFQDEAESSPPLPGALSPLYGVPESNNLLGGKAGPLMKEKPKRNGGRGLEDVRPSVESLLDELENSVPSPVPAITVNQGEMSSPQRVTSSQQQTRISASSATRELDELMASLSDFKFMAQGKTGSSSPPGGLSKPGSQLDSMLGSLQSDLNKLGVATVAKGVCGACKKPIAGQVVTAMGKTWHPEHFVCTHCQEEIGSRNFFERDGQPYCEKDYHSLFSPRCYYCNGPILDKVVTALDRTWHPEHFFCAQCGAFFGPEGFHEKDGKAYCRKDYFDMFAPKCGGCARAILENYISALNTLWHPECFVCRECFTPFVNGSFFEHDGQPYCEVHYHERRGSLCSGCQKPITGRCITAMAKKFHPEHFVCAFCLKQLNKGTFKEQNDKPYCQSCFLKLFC
Sequence of Cyclin-dependent kinase 1/cyclin B1 (P06493 whole entry): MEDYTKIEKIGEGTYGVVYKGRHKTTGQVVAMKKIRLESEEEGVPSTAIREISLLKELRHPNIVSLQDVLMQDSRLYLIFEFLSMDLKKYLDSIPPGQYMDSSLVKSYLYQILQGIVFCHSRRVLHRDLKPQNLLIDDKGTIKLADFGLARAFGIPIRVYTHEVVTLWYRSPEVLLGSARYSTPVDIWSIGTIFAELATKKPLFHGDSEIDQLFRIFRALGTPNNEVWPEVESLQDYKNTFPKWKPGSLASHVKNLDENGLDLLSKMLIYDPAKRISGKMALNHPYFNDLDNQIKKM
Sequence of Cyclin-dependent kinase 1/cyclin B1 (P14635 whole entry, further chain): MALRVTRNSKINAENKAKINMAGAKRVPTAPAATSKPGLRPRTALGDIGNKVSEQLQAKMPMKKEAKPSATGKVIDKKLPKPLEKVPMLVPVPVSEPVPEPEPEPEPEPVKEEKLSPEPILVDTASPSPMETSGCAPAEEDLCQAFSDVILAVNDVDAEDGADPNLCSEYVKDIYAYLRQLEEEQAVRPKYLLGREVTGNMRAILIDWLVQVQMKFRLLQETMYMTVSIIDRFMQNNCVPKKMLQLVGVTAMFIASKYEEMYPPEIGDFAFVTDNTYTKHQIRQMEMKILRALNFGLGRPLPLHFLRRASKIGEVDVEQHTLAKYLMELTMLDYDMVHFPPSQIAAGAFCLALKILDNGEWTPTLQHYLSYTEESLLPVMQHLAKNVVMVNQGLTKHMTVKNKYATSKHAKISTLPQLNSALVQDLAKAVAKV
Sequence of Dual specificity mitogen-activated protein kinase kinase 6 (Homo sapiens) (P52564 whole entry): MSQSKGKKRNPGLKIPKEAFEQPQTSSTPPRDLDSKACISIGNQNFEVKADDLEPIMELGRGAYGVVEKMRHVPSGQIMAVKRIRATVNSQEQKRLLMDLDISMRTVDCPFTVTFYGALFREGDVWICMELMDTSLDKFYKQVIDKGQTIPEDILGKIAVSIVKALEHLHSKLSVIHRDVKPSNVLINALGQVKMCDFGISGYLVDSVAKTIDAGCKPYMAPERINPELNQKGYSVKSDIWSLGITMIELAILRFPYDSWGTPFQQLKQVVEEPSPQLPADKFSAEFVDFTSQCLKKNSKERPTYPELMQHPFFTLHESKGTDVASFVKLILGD
Sequence of Phosphatidylinositol 4,5-bisphosphate 3-kinase catalytic subunit gamma isoform (Homo sapiens) (P48736 whole entry, looked up, canonical isoform): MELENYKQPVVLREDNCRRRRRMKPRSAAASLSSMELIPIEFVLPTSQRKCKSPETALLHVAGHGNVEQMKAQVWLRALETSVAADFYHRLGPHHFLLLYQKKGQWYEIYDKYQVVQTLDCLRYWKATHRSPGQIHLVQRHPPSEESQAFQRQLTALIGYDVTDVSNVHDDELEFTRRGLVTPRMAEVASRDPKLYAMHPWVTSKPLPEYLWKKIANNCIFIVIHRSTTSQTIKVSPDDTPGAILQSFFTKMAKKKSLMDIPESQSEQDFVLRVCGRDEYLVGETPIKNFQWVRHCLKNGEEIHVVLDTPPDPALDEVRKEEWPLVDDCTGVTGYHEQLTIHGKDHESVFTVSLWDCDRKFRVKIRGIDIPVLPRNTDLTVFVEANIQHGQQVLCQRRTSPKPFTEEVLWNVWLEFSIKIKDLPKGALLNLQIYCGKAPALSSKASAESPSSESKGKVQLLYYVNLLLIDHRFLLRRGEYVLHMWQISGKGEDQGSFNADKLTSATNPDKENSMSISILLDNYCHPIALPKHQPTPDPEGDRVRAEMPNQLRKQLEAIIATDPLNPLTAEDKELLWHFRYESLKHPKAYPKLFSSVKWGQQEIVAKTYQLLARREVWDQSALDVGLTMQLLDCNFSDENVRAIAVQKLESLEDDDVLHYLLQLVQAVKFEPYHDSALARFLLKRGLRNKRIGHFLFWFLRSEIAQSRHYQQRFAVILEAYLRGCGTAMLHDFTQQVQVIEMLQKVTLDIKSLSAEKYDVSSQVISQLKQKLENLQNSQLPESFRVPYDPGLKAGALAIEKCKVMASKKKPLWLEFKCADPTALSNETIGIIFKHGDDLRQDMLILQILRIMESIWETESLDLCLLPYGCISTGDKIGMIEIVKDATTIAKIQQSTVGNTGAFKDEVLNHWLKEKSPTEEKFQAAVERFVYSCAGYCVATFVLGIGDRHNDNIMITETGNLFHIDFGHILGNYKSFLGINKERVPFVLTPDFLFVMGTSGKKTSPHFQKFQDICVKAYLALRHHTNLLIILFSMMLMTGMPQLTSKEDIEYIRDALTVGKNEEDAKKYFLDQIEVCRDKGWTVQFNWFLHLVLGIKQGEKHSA
Sequence of Cyclin-dependent kinase 7 (P50613 whole entry): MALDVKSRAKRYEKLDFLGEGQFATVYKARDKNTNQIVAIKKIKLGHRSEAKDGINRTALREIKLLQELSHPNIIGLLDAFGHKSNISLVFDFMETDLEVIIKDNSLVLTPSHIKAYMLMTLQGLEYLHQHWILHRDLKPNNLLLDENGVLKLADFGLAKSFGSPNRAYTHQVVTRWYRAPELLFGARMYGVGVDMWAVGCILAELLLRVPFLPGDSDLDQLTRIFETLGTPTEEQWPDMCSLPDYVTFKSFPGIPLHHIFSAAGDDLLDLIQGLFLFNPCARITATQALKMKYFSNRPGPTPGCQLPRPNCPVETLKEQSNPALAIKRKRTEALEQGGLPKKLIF

`CS(=O)(=O)c1cccc(CNc2nc(Nc3ccc4c(c3)CCC(=O)N4)ncc2C(F)(F)F)c1` showed an inhibition [1] of 25%, an inhibition [2] of 0% and an inhibition [3] of 48%. It also gave an inhibition [4] of 20%, an inhibition [5] of 48% and an inhibition [6] of 16%. For the same compound, the inhibition [7] was 2%, the inhibition [8] was 31% and the inhibition [9] was 0%. The inhibition [10] was 0%, the inhibition [11] was 13% and the inhibition [12] was 12%. For the same compound, the Activity [13] was 60%, the IC50 [14] was 486 nM and the IC50 [15] was 197 nM. For the same compound, the IC50 [16] was > 1000 nM, the Time [17] was 42 min and the Activity [18] was “Active”. The IC50 [19] was 11 nM, the IC50 [20] was 100 nM and the IC50 [21] was 50 nM. For the same compound, the IC50 [22] was 300 nM, the IC50 [23] was 30 nM and the IC50 [24] was 500 nM. For the same compound, the Activity [25] was “Active”, the Activity [26] was “Dose-dependent effect” and the Activity [27] was “inactive”. The Activity [28] was “inactive”, the Activity [29] was “inactive” and the Activity [30] was “Active”. It also gave a level, % of control at 1 µM [31] of 109%, a level, % of control at 1 µM [32] of 141% and a level, % of control at 10 µM [33] of 17%. The level, % of control at 10 µM [34] was 7% and the Activity [35] was “inactive”.
